Our source for the folding enthalpy and Tm values is the array DNA melting data of Ke et al. (doi:10.1101/2024.01.08.574731).

Data set [1] is described as follows: folding enthalpy; higher = less favourable; fluorescence melt of hairpins on a sequencing array, two-state fit. As to conditions: sodium 0.088 M. The method, boiled down:
(§1)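 Bootstrapped two-state fits yielded melting temperature and folding enthalpy for library hairpins. Cy3 fluorescence, with annealed Cy3 and quencher oligos, was imaged on a sequenced MiSeq flow cell in 50 mM Na-HEPES pH 8.0, 25 mM NaCl in 2.5 °C steps up to 60 °C, and normalised to pre-quench Cy3 and to control constructs. Four replicates were combined by inverse variance, and fitted temperatures were raised by 9.35 °C to match UV melts.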

The nature of data set [2]: melting temperature; fluorescence melt of hairpins on a sequencing array, two-state fit, raised by 9.35 °C to match UV melts. As to conditions: sodium 0.088 M. The method, boiled down: as §1

On to GCCCGCGAAAGCGATGGC ((((((....)))..))), for which the folding enthalpy in data set [1] is -19.8 kcal/mol. In addition, the Tm in data set [2] worked out at 62 °C.

For GCCCGGCGAAAGCACGGC (((..((....))..))), in data set [1], the folding enthalpy is -13.3 kcal/mol. Moreover, the Tm in data set [2] was 57.1 °C.

With GCCCGGCGAAAGCCAAGC ((..(((....)))..)), the folding enthalpy in data set [1] is -10.7 kcal/mol. Besides, in data set [2], the Tm turned out to be 35.7 °C.

For the sequence GCCCGGCGAAAGCCCAGC ((..(((....)))..)), the folding enthalpy in data set [1] is -9.79 kcal/mol. In addition, the Tm in data set [2] is 32.7 °C.

Regarding GCCCGGCGAAAGCCCTGC ((..(((....)))..)), the folding enthalpy in data set [1] was -8.41 kcal/mol. Moreover, the Tm in data set [2] came out at 30.7 °C.

GCCCGGCGAAAGCCGCGC ((.((((....)))).)): in data set [1], the folding enthalpy is -17.4 kcal/mol. Moreover, the Tm in data set [2] was found to be 60.1 °C.

In the case of GCCCGGCGAAAGCCGTGC ((.((((....)))).)), the folding enthalpy in data set [1] is -13.9 kcal/mol. The Tm in data set [2] came to 59.8 °C.

As for GCCCGGCGAAAGCCTGGC (((.(((....))).))), in data set [1], the folding enthalpy is -25.8 kcal/mol. Besides, the Tm in data set [2] was 64.6 °C.

Take GCCCGGCGAAAGCGGTGC ((.(.((....)).).)): in data set [1], the folding enthalpy was -15.6 kcal/mol. For the same sequence, the Tm in data set [2] is 56.5 °C.

As for GCCCGGCGAAAGCTAGGC (((..((....))..))), the folding enthalpy in data set [1] was -21.5 kcal/mol. Further, in data set [2], the Tm came to 56.7 °C.

For GCCCGGCGAAAGCTCGGC (((..((....))..))), the folding enthalpy in data set [1] was -16.4 kcal/mol. The Tm in data set [2] turned out to be 52.7 °C.

For GCCCGGCGAAAGCTGCGC ((.(.((....)).).)), the folding enthalpy in data set [1] is -17.6 kcal/mol. The Tm in data set [2] stood at 44.2 °C.

Regarding GCCCGGGGAAACCCGAGC ((.((((....)))).)), in data set [1], the folding enthalpy was -25.2 kcal/mol. The Tm in data set [2] was 52.9 °C.

Take GCCCGGGGAAACTCGGGC (((((.(....).))))): the folding enthalpy in data set [1] is -37.5 kcal/mol. Further, the Tm in data set [2] was 67.2 °C.

As to GCCCGTACGAAAGTAGGC (((..(((....)))))), in data set [1], the folding enthalpy was -17.9 kcal/mol. Also, in data set [2], the Tm stood at 46.3 °C.

For GCCCGTGGAAACACGGAC (.(((((....))))).), the folding enthalpy in data set [1] was -14.5 kcal/mol. For the same sequence, in data set [2], the Tm stood at 50.2 °C.

In the case of GCCCTAACGAAAGTTGGC (((..(((....)))))), the folding enthalpy in data set [1] is -20.7 kcal/mol. Besides, in data set [2], the Tm is 38.5 °C.

As to GCCCTAGGAAACCAGGGC (((((.(....).))))), the folding enthalpy in data set [1] is -47 kcal/mol. The Tm in data set [2] was determined as 52.5 °C.

On to GCCCTAGGAAACTAGGGC (((((((....))))))), for which, in data set [1], the folding enthalpy is -31.2 kcal/mol. Moreover, the Tm in data set [2] is 67.5 °C.

For GCCCTAGGAAACTGGGGC ((((.((....)).)))), the folding enthalpy in data set [1] was -33.7 kcal/mol. Moreover, in data set [2], the Tm was 55.4 °C.

Turning to GCCCTCCGAAAGGAGGC (((.(((....)))))), the folding enthalpy in data set [1] is -11.9 kcal/mol. Moreover, in data set [2], the Tm stood at 61.2 °C.

GCCCTCGAAAGAGTGGGC ((((((....)))..))): in data set [1], the folding enthalpy is -25.6 kcal/mol. Besides, the Tm in data set [2] amounted to 52.7 °C.

Regarding GCCCTCGCGAAAGCGGGC (((..(((....)))))), the folding enthalpy in data set [1] was -14.2 kcal/mol. Besides, the Tm in data set [2] was 59.6 °C.

On to GCCCTGCGAAAGCAGCGC ((.((((....)))).)), for which, in data set [1], the folding enthalpy was -17.5 kcal/mol. For the same sequence, in data set [2], the Tm amounted to 56.2 °C.

Turning to GCCCTGCGAAAGCATCGC ((..(((....)))..)), the folding enthalpy in data set [1] is -7.06 kcal/mol. For the same sequence, the Tm in data set [2] is 33.6 °C.

On to GCCCTGCGAAAGCGAGGC (((..((....))..))), for which the folding enthalpy in data set [1] was -11.5 kcal/mol. Further, the Tm in data set [2] worked out at 54.2 °C.

For GCCCTGCGAAAGCTGCGC ((.(.((....)).).)), in data set [1], the folding enthalpy was -16.9 kcal/mol. Also, in data set [2], the Tm stood at 40.2 °C.

For the sequence GCCCTGGGAAACCAGGAC (.(((((....))))).), the folding enthalpy in data set [1] is -13.7 kcal/mol. The Tm in data set [2] was determined as 48.6 °C.

In the case of GCCCTGGGAAACTGGGGC ((((..(....)..)))), the folding enthalpy in data set [1] is -38 kcal/mol. Further, in data set [2], the Tm turned out to be 51.5 °C.

GCCCTTACGAAAGTAGGC (((..(((....)))))): in data set [1], the folding enthalpy was -20.6 kcal/mol. Further, the Tm in data set [2] was found to be 39.1 °C.

As to GCCCTTGGAAACAAGGAC (.(((((....))))).), in data set [1], the folding enthalpy is -17.5 kcal/mol. Further, in data set [2], the Tm amounted to 40.1 °C.

As for GCCGAAACGAAAGTTGGC (((..(((....)))))), the folding enthalpy in data set [1] is -22.3 kcal/mol. Moreover, in data set [2], the Tm amounted to 48 °C.

As for GCCGAAGGAAACTTTGGC (((.(((....))).))), the folding enthalpy in data set [1] is -39.5 kcal/mol. Further, the Tm in data set [2] stood at 51 °C.

In the case of GCCGACCCGAAAGGGGGC (((..(((....)))))), in data set [1], the folding enthalpy is -18.4 kcal/mol. In addition, the Tm in data set [2] came out at 55.7 °C.

With GCCGACGAAAGTCAAGGC ((((((....)))..))), the folding enthalpy in data set [1] was -31.1 kcal/mol. The Tm in data set [2] came out at 55.1 °C.

As for GCCGACGAAAGTCACGGC ((((((....)))..))), in data set [1], the folding enthalpy is -26.8 kcal/mol. In addition, the Tm in data set [2] came to 53.1 °C.
